This note sets out measurements from ChEMBL document CHEMBL1250555, “Anti-AIDS agents 84. Synthesis and anti-human immunodeficiency virus (HIV) activity of 2'-monomethyl-4-methyl- and 1'-thia-4-methyl-(3'R,4'R)-3',4'-di-O-(S)-camphanoyl-(+)-cis-khellactone (DCK) analogs” (Bioorg Med Chem, 2010).

Data set [1] in a line: Therapeutic index, ratio of IC50 for human H9 cells to EC50 for HIV1 3B. It is filed as cell-based. Conditions: read-out: TI. A digest of the protocol:
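Mock-infected H9 cells were run in parallel under the same conditions, and toxicity was measured by XTT. IC50 is the concentration toxic to 50% of the cells. TI = IC50/EC50, where EC50 is 50% suppression of HIV-1 IIIB replication measured by day-6 p24 antigen capture.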

For data set [2], the target named is Human immunodeficiency virus type 1 reverse transcriptase (Human immunodeficiency virus 1, UniProt Q72547). Nature of the data set: Inhibition of HIV1 DH012 reverse transcriptase by roche colorimetric assay. In short, it runs like this:
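HIV-1 DH012 RT activity was measured across a range of test-compound concentrations using a colorimetric RT kit run per the manufacturer's protocol; IC50 taken as the inhibitory concentration.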

Data set [3] relates to Human immunodeficiency virus 1. Nature of the data set: Antiviral activity against HIV1 IIIB infected in human H9 cells after 6 days by p24 antigen capture assay. The settings on record: Human immunodeficiency virus 1, H9, 144 h.
The subject of data set [4] is Human immunodeficiency virus 1. Put plainly: Antiviral activity against HIV1 3B infected in human H9 cells assessed as inhibition of viral replication at up to 100 ug/mL after 6 hrs by p24 antigen based assay. The settings on record: in the assay text read “after 6 days” for “after 6 hrs”. It is filed as functional, organism-based. A digest of the protocol: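 H9 human T cells (3 × 10^5 cells/mL) infected with HIV-1 IIIB at 125 TCID50. Compounds dissolved in DMSO and screened at final 100, 20, 4 and 0.8 μg/mL, with further dilutions for actives. Medium was replaced on days 1 and 4 post-infection. On day 6 the supernatant p24 antigen was measured by capture assay. EC50 is the concentration suppressing replication by 50%.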

By IC50 is commonly meant the concentration that inhibits the measured activity by half. A high value points to lower potency. By EC50 is commonly meant the concentration giving half of the maximal effect.

Structures are written as SMILES.

As to `Cc1cc(=O)oc2c3c(ccc12)O[C@@H](C)[C@H](OC(=O)[C@]12CC[C@](C)(C(=O)O1)C2(C)C)[C@@H]3OC(=O)[C@]12CC[C@](C)(C(=O)O1)C2(C)C`, the selectivity ratio in data set [1] was over 706. In addition, in data set [2], the IC50 is 6.7 µM. Further, the concentration for a half-maximal effect (EC50) in data set [3] is under 40 nM.

As to `Cc1cc(=O)oc2c3c(ccc12)O[C@H](C)[C@@H](OC(=O)[C@]12CC[C@](C)(C(=O)O1)C2(C)C)[C@H]3OC(=O)[C@]12CC[C@](C)(C(=O)O1)C2(C)C`, in data set [1], the selectivity ratio turned out to be 17.8. This molecule showed an EC50 in data set [3] of 2260 nM.

With `Cc1cc(=O)oc2c3c(ccc12)O[C@H](C)[C@H](OC(=O)[C@]12CC[C@](C)(C(=O)O1)C2(C)C)[C@@H]3OC(=O)[C@]12CC[C@](C)(C(=O)O1)C2(C)C`, in data set [4], the EC50 result is given as “Not Active”.

As to `Cc1cc(=O)oc2c3c(ccc12)S[C@@H](C)[C@@H](OC(=O)[C@]12CC[C@](C)(C(=O)O1)C2(C)C)[C@H]3OC(=O)[C@]12CC[C@](C)(C(=O)O1)C2(C)C`, the selectivity ratio in data set [1] is over 1000. The molecule also came in with an EC50 in data set [3] of under 39 nM.

Consider `Cc1cc(=O)oc2c3c(ccc12)S[C@H](C)[C@@H](OC(=O)[C@]12CC[C@](C)(C(=O)O1)C2(C)C)[C@H]3OC(=O)[C@]12CC[C@](C)(C(=O)O1)C2(C)C`, for which the EC50 result in data set [4] is recorded as “Not Active”.

For `Cc1cc(=O)oc2c3c(ccc12)S[C@H](C)[C@H](OC(=O)[C@]12CC[C@](C)(C(=O)O1)C2(C)C)[C@@H]3OC(=O)[C@]12CC[C@](C)(C(=O)O1)C2(C)C`, the selectivity ratio in data set [1] worked out at 31.1. In data set [3], a half-maximal response (EC50) required 1260 nM.

Regarding `Cc1cc(=O)oc2c3c(ccc12)[S+]([O-])[C@@H](C)C(OC(=O)C12CCC(C)(C(=O)O1)C2(C)C)C3OC(=O)C12CCC(C)(C(=O)O1)C2(C)C` (some centres undefined), the EC50 result in data set [4] is on record as “Not Active”.

In the case of `Cc1cc(=O)oc2c3c(ccc12)[S+]([O-])[C@H](C)[C@H](OC(=O)[C@]12CC[C@](C)(C(=O)O1)C2(C)C)[C@@H]3OC(=O)[C@]12CC[C@](C)(C(=O)O1)C2(C)C` (some centres undefined), in data set [1], the selectivity ratio is 1.57. In data set [3], this molecule came in with an EC50 of 24400 nM.

For the molecule `Cc1cc(=O)oc2c3c(ccc12)S(=O)(=O)[C@@H](C)C(OC(=O)C12CCC(C)(C(=O)O1)C2(C)C)C3OC(=O)C12CCC(C)(C(=O)O1)C2(C)C` (some centres undefined), the selectivity ratio in data set [1] was 11.1. Further, in data set [3], the half-maximal effective concentration (EC50) is 3370 nM.

Take `Cc1cc(=O)oc2c3c(ccc12)OC(C)(C)[C@H](OC(=O)[C@]12CC[C@](C)(C(=O)O1)C2(C)C)[C@@H]3OC(=O)[C@]12CC[C@](C)(C(=O)O1)C2(C)C`: the selectivity ratio in data set [1] worked out at 301. The same molecule yielded an IC50 in data set [2] of 10.4 µM. The EC50 in data set [3] came out at 126 nM.

With `Cc1cc(=O)oc2c3c(ccc12)OC[C@H](OC(=O)[C@]12CC[C@](C)(C(=O)O1)C2(C)C)[C@@H]3OC(=O)[C@]12CC[C@](C)(C(=O)O1)C2(C)C`, the selectivity ratio in data set [1] stood at 2.54. The same molecule registered an EC50 in data set [3] of 16200 nM.

Consider `Cc1cc(=O)oc2c3c(ccc12)SC[C@H](OC(=O)[C@]12CC[C@](C)(C(=O)O1)C2(C)C)[C@@H]3OC(=O)[C@]12CC[C@](C)(C(=O)O1)C2(C)C`, for which the selectivity ratio in data set [1] came to 40.6. The molecule also came in with an EC50 in data set [3] of 990 nM.

`Cc1cn([C@H]2C[C@H](N=[N+]=[N-])[C@@H](CO)O2)c(=O)[nH]c1=O` [ZIDOVUDINE] gave an EC50 in data set [3] of 10 nM.
